Bioassay records as filed in PubChem.
Hits are enriched below; roughly 1.5% of the tested compounds scored in any of these assays.
Arrestin-AP2 inh – inhibitors of beta-arrestin/AP2 binding, primary screen, biochemical, GPCR trafficking, flow cytometry. beta-arrestin 1 C-terminal peptide binding to AP2 beta2-adaptin appendage (human). inhibition, % at 10 µM. 340,000 compounds, 0.31% hits. FITC-arrestin peptide / GST-AP2 beads; AP2 beta2 appendage carries R879A mutation;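 active = inhibition above a set limit, near 3 SD of compounds lacking own fluorescence, cut at about 54% in these data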
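Measured by: flow cytometry, FL1 (488/535 nm); Material: AP2 appendage R879A on GSH beads; Evaluation: percent response; Timing: pre-incubation 12 min, peptide binding 1 h, room temperature; Also added: 50 nM FITC-arrestin peptide; Medium: PBS with 0.05% Tween 20 and 0.1% BSA.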
Pemphigus Ab inh – inhibitors of pemphigus antibody binding to DSG3, primary screen, biochemical, bead-based, flow cytometry, scFv-GFP; Desmoglein-3 (Homo sapiens), P32926; DSG3-coupled beads, scFv-anti-DSG3-GFP binding; stronger effect = lower value; binding (percent of control), % at 10 µM; 310,000 compounds, 0.48% hits; AID 588358, 2011;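 active = binding more than 3 SD below its plate's average and above zero; inconclusive = below that plate limit but binding exactly zero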
T cell modulator – modulators of CD8 T cell-vesicle binding, primary screen, mouse 2C CD8+ T cells, flow cytometry; AID 2052, 2009; 330,000 compounds, 0.068% hits; 2C CD8+ T cell-vesicle binding; stronger effect = lower value; response (vesicle binding), % at 7 µM;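 active = response, share of CD8 T cells binding vesicles, and their 90th percentile fluorescence all below set limits, cut at about 80% in these data, passing the limit was not always enough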;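 also: values below 100% mean blocked vesicle binding to the CD8+ T cells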
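Incubation: binding step 1.5 h, 37 °C, antibody labelling 20 min, ice; system: murine 2C transgenic CD8+ T lymphocytes; technique: cytometric PE anti-B7-1 and Alexa647 anti-CD8 signals after 1% paraformaldehyde fixation; also added: QL9-charged Drosophila Ld/ICAM-1/B7-1 vesicles; control set: naked versus QL9-loaded vesicles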
HDAC3 inhib – HDAC3 deacetylase inhibitors, primary screen, biochemical, fluorescence, cell-free homogeneous; recombinant HDAC3, fluorogenic peptide/trypsin coupled; inhibition, % at 8.3 µM; 320,000 compounds, 0.15% hits; in the data active = inhibition above about 26%, passing the limit was not always enough; inconclusive = no clear call, values can overlap the other calls
LANA-H2A inh – blockers of LANA interaction with H2A/H2B – biochemical, FP readout, HTS, primary screen; cell-free LANA-H2A/H2B peptide, fluorescence polarization; 320,000 compounds, 0.6% hits; inhibition, % (no concentration beside the values); Protein LANA1 (Human herpesvirus 8 type P (isolate GK18)), Q9QR71; in the data active = inhibition mostly above about 10%, no sharp cut-off; inactive = mostly below about 6.7%
Each line names hits and unclear results; the compound was inactive in the other large screens; ! = a repeat was not active.

CC(C)(CNc1ccc(S(=O)(=O)C(F)(F)F)cc1[N+](=O)[O-])N1CCOCC1	LANA-H2A inh 27
O=C1ON=C(c2ccccc2)/C1=C/c1ccc(OS(=O)(=O)c2ccccc2)cc1	LANA-H2A inh 121
COc1ccc(CCN2CCC(Nc3nc4ccccc4n3Cc3ccc(F)cc3)CC2)cc1	LANA-H2A inh 14
COc1ccc2[nH]c3c(c2c1)CCNC3c1ccc([N+](=O)[O-])o1 (stereo not drawn)	LANA-H2A inh 21
COc1ccc(NC(=O)NC2CCCCCCC2)cc1	T cell modulator 69
CCCCCCc1cc2cc(-c3nnc(-c4ccccc4OC)o3)c(=O)oc2cc1O	LANA-H2A inh 10
Cc1cccc(-n2nc(C)c3c2NC2=C(C(=O)CCC2)C3c2ccccn2)c1 (stereo not drawn)	none
CCCc1nc2ccccc2c(C(=O)N(CC)CC(=O)NCc2cccs2)c1CC	none (no result: T cell modulator, HDAC3 inhib, LANA-H2A inh)
CCOc1ccccc1Nc1nnc(SCC(=O)NC(=O)c2cccn2C)s1	LANA-H2A inh 16.1
CSCC[C@H](NC(=O)OC(C)(C)C)C(=O)NCC1CCC(C(=O)N[C@@H](Cc2ccccc2)C(=O)O)CC1 (stereo partly drawn)	none
CCC1=NN2C(=N)/C(=C\c3ccc(OCc4cc(=O)n5nc(CC)sc5n4)c(OC)c3)C(=O)N=C2S1	Pemphigus Ab inh 62 (no result: T cell modulator, HDAC3 inhib, LANA-H2A inh)
CC(C)(CNc1ccc([N+](=O)[O-])cc1C#N)N1CCOCC1	none
NS(=O)(=O)c1ccc(NC(=O)c2cc(-c3cc(Cl)ccc3O)n[nH]2)cc1	none
O=C(C[n+]1ccccc1)Nc1ccccc1Br	none
CC(Sc1nc2ccccc2c(=O)n1C)C(=O)NC1CCCCC1C (stereo not drawn)	none
N#Cc1cc(Sc2ccccn2)c(Sc2ccccn2)cc1C#N	Pemphigus Ab inh 72.6
O=c1c2ccccc2sn1-c1cccc(Cl)c1	Pemphigus Ab inh 40 (no result: Arrestin-AP2 inh, T cell modulator, HDAC3 inhib, LANA-H2A inh)
O=S(=O)(c1cc(Cl)c(Cl)cc1Cl)N1CCN2CCCC2C1 (stereo not drawn)	none
Cc1ccc(NC(=O)c2cc(S(=O)(=O)N3CCCC3)cn2C)cc1C	Pemphigus Ab inh 18
CSc1nnc2c(n1)c(C)nn2-c1cccc(C)c1	Pemphigus Ab inh 86
Nc1nnc(-c2cccc(Cl)c2Cl)c(N)n1	LANA-H2A inh 11!
COc1ccc(OCC(=O)Nc2nccs2)cc1	none
CCCc1nnc(NC(=O)CCN2C(=O)c3ccccc3C2=O)s1	none
COC(=O)c1ccc(OC(=O)c2cccnc2SC)cc1	none
CCCCCC(=O)NNC1CC(=O)N(c2ccccc2)C1=O (stereo not drawn)	none (no result: Arrestin-AP2 inh)
Cc1c(N=C2NN=C(c3c[nH]c4ccccc34)CS2)c(=O)n(-c2ccccc2)n1C	Pemphigus Ab inh 85 (no result: HDAC3 inhib)
COc1cc(/C=C/C(=O)O)cc(S(=O)(=O)N(C)CCO)c1OC	T cell modulator 0.0
Cc1ccc(CC(=O)Nc2nc3ccccc3s2)cc1	LANA-H2A inh 24 (no result: Pemphigus Ab inh)
N=C(N)c1ccc(OCCCCCOc2ccc(C(=N)N)cc2)cc1	HDAC3 inhib 61
Cc1nnc2n(c1=O)C(CS(=O)(=O)c1ccccc1)CS2 (stereo not drawn)	none
COc1ccc(N(C(=O)c2snc(C(N)=O)c2N)C(C(=O)NC2CCCC2)c2cc(OC)ccc2OC)cc1 (stereo not drawn)	none (no result: Pemphigus Ab inh)
Cc1nnc(SCC(=O)Nc2ccc(C(N)=O)cc2)n1-c1ccccc1	none
CCCCn1c(N)c(N(Cc2ccccc2OC)C(=O)c2c(CC)noc2C)c(=O)[nH]c1=O	none (no result: Pemphigus Ab inh)
COc1ccc(NC(=O)c2ccc(CNc3c(NC4CCCCC4)c(=O)c3=O)cc2)c(OC)c1	Pemphigus Ab inh -2.5!
CCOC(=O)[C@@H]1[C@H]2COc3ccccc3[C@@H]2N2C(=O)N(c3ccc(C)cc3)C(=O)[C@]12C	none
CCOC(=O)C1=C(COC(=O)c2ccccc2[N+](=O)[O-])NC(=O)NC1C (stereo not drawn)	none
COc1ccc(CCNC(=O)CSc2nc(=O)[nH]c3c2CCC3)cc1OC	none
C=CCN1C(=O)/C(=C2\SC(N3CCOCC3)=NC2=O)c2cc(Br)ccc21	LANA-H2A inh 19
C#CCOCCOCCOCCNc1nc(N2CCN(C(=O)[C@H](CCC(=O)O)n3cc([C@@H](N)CC(N)=O)nn3)CC2)nc(N2CCN(C(=O)[C@H](CCC(=O)O)n3cc([C@@H](N)CC(N)=O)nn3)CC2)n1	LANA-H2A inh 156
CCOc1cc(/C=N/NC(=O)c2cccnc2)ccc1OCC(=O)N(C)C	Pemphigus Ab inh 78.2
COc1ccc(C2C(C(C)=O)=C(Nc3ccccc3)CC(C)(O)C2C(C)=O)cc1OC (stereo not drawn)	none
CC(C)(C)c1ccc(SCCc2cccnc2)cc1	LANA-H2A inh 14
O=C1c2cc(CO)cc(O)c2C(=O)c2c(O[C@@H]3OC(CO)[C@@H](O)[C@@H](O)[C@@H]3O)cccc21 (stereo partly drawn)	none
CN1CCN(C(=O)c2cccc(NS(=O)(=O)c3ccc(Br)cc3)c2)CC1	none
O=C(CN(CC1CCCO1)C(=O)CCC(=O)Nc1nccs1)NCC1CCCO1 (stereo not drawn)	none (no result: Pemphigus Ab inh)
N#CCC(=O)Nc1ncc(Cc2ccccc2Cl)s1	LANA-H2A inh 33.1
O=C(O)c1cc(O)c2c(c1)[C@@H]([C@H]1c3cc(C(=O)O)cc(O)c3C(=O)c3c(O[C@@H]4O[C@H](CO)[C@@H](O)[C@H](O)[C@H]4O)cccc31)c1cccc(OC3O[C@H](CO)[C@@H](O)[C@H](O)[C@H]3O)c1C2=O (stereo partly drawn)	Pemphigus Ab inh -1.1, LANA-H2A inh 19
CCOC(=O)c1ccc(NC(=S)N2CCN(S(C)(=O)=O)CC2)cc1	Pemphigus Ab inh 57.1
COc1cc(C(=O)NCCCn2ccnc2)cc(OC)c1OC	LANA-H2A inh 11
OC(c1ccccc1)C(O)c1ccccc1 (stereo not drawn)	Pemphigus Ab inh 90.7
O=CNc1ccccc1	LANA-H2A inh 96
CN(CC(=O)Nc1ccc(N2CCOCC2)cc1)C(=O)CSc1ccc(F)cc1	none
COC(=O)c1ccc(C(=O)N2CCCC(Nc3ccc(F)c(F)c3)C2)cc1 (stereo not drawn)	none
c1ccc(Nc2ccccc2)cc1	none
CCc1c(N)nc(N)nc1Nc1ccccc1Cl	none (no result: T cell modulator, HDAC3 inhib, LANA-H2A inh)
CCc1noc(C)c1C(=O)N1CCCC(C(=O)c2ccc(OC)c(F)c2)C1 (stereo not drawn)	LANA-H2A inh 14.2
COc1cc2c(cc1NC(=O)CCC(=O)O)oc1ccccc12	none
CCCn1c(CNS(=O)(=O)c2ccc(C)cc2)nc2ccccc21	Pemphigus Ab inh 66
